Measured values pooled from the literature.
Compare with care: the assays were run in different laboratories.
Target: Focal adhesion kinase 1 (PTK2, Homo sapiens, UniProt Q05397)

| SMILES | effect on | action | technique | tested at | endpoint | result |
| --- | --- | --- | --- | --- | --- | --- |
| CC/C(=N\NC(=O)NCc1cccc(O)c1)c1ccc(O)c(C)c1O | enzyme activity | inhibitor |  | 0.1 µM | inhibition | -3.8% |
| CNCc1ccccc1-c1csc([C@@H](C)Nc2nc(C)nc3cc(OC)c(OC)cc23)c1 | cell-free assay |  | competition with immobilised ligand | 1 µM | remaining binding | 86% |
| Oc1cccc(-c2nc(N3CCOCC3)c3oc4ncccc4c3n2)c1 | cell-free assay |  |  | 0.5 µM | remaining signal | 93.5% |
| CC(C)(C)c1nc(-c2cccc(NS(=O)(=O)c3c(F)cccc3F)c2F)c(-c2ccnc(N)n2)s1 | enzyme activity | inhibitor | radiometric | 1 µM | remaining activity | 89% |
| Cc1cnn2ncc(-c3ccnc(N(C)C)n3)c2c1 | cell-free assay |  |  | 1 µM | remaining signal | 92% |
| COc1cc2ncnc(Nc3ccc(Oc4ccccc4)c(C)c3C)c2cc1OC | enzyme activity | inhibitor |  | 1 µM | inhibition | -1% |
| CS(=O)(=O)Nc1cccc(-c2csc(NC(=O)CSc3nc4nccnc4c(=O)n3CCc3ccccc3)n2)c1 | enzyme activity | inhibitor |  | 10 µM | inhibition | 2% |
| Cc1sc(C(=O)NC2COC2)cc1-n1cc(NC(=O)Nc2c(F)cccc2Cl)cn1 | enzyme activity | inhibitor |  | 10 µM | remaining activity | 104% |
| CC(=O)N1CCC(c2ccc(C(=O)NC(=N)N)cc2C(F)(F)F)CC1 | cell-free assay |  | competition with immobilised ligand | 1 µM | remaining binding | 100% |
| CCN(CC)c1ccc(C2=NNC(=O)CC2C)cc1[N+](=O)[O-] (centres unmarked) | enzyme activity | inhibitor |  | 10 µM | remaining activity | 96% |
| Cc1nccc(COC(=O)N2C[C@@H]3[C@@H](CNC(=O)c4ccc5[nH]nnc5c4)[C@@H]3C2)n1 | cell-free assay |  | competition with immobilised ligand | 1 µM | remaining binding | 100% |
| Cc1ccc(Nc2nccc(N(C)c3ccc4c(C)n(C)nc4c3)n2)cc1S(N)(=O)=O | enzyme activity | inhibitor |  | 0.3 µM | inhibition | 4% |
| CSc1cccnc1N1CCN(Cc2nc3ccccc3[nH]2)CC1 | cell-free assay |  | competition with immobilised ligand | 1 µM | remaining binding | 100% |
| O=C1Nc2ccc(Cl)cc2C1=Cc1cc(Cl)c(O)c(Cl)c1 | cell-free assay |  |  | 0.5 µM | remaining signal | 91.5% |
| COc1ccnn2ncc(-c3ccnc(N(C)C)n3)c12 | cell-free assay |  |  | 1 µM | remaining signal | 100% |
| CC(=O)Nc1c(C(C)=O)c(=O)n(C)c2nc(-c3ccc(Cl)cc3Cl)c(-c3ccc(Cl)cc3)cc12 | cell-free assay |  | competition with immobilised ligand | 1 µM | remaining binding | 100% |
| COc1cc(Cl)c(C(=O)N[C@@H](CN[C@H]2CC[C@@H](N)CC2)Cc2ccc(C#N)cc2)cc1-c1ccc(CN[C@H](C)c2ccc(C)cc2)o1 | enzyme activity | inhibitor |  | 1 µM | remaining activity | 100% |
| O=C1NC(=O)c2cc(Nc3ccc(F)cc3)c(Nc3ccc(F)cc3)cc21 | cell-free assay |  |  | 0.5 µM | remaining signal | 96% |
| COc1cc(-c2cc(-c3ccc(N4CCNCC4)cc3)cnc2C)cc(OC)c1OC | enzyme activity | inhibitor |  | 0.1 µM | inhibition | 26% |
| C=CC(=O)Nc1cc(Nc2nccc(Nc3cc(Cl)c(F)cc3C(C)(C)O)n2)c(OC)cc1N1CC[C@@H](N(C)C)C1 | enzyme activity | inhibitor |  | 1 µM | inhibition | 74% |
| Cc1ccc(C(=O)Nc2ccc(CN3CCN(C)CC3)c(C(F)(F)F)c2)cc1C#Cc1cnc2cccnn12 | enzyme activity | inhibitor |  | 23.5 nM | remaining activity | 100% |
| C[C@@H]1CN(c2cc(-c3nn(C)c4ccc(OC5(C)CC5)cc34)ncn2)C[C@H](C)O1 | cell-free assay |  | competition with immobilised ligand | 1 µM | remaining binding | 95% |
| Cc1ccc(NC(=O)c2ccc(C)c(C(F)(F)F)c2)cc1C#Cc1nn(C2CCC(O)CC2)c2ncnc(N)c12 (centres unmarked) | cell-free assay |  |  | 10 µM | remaining signal | 45% |
| CCCOc1ccc(OC)c(F)c1C(=O)c1ccc(C(=O)N[C@@H]2CNC[C@H]2NC(=O)c2ccc3[nH]ncc3c2)cc1 | enzyme activity | inhibitor |  | 10 µM | remaining activity | 103% |
| Cc1cc(NC(=O)c2cccc3cc(-c4cccc5[nH]nc(N)c45)ccc23)ccc1F | enzyme activity | inhibitor |  | 0.1 µM | activity vs control | 98% |
| Cc1nc(C2CCN(C(=O)c3ccc(OC(F)(F)F)cc3N)CC2)c2ncc(N3CCN(C)CC3)cc2n1 | cell-free assay |  | competition with immobilised ligand | 1 µM | remaining binding | 91% |
| O=C(Nc1cnn(-c2csc(C(=O)NC3COC3)c2)c1)Nc1ccccc1Cl | enzyme activity | inhibitor |  | 5 µM | remaining activity | 95.7% |
| C[C@H](c1cccc(C#N)c1)n1cc(Cl)cc(C(N)=O)c1=N | cell-free assay |  | competition with immobilised ligand | 1 µM | remaining binding | 100% |
| Cc1[nH]c(/C=C2\C(=O)Nc3ccc(F)cc32)c(C)c1C(=O)N[C@H]1CCN(C(=O)N(C)C)C1 | enzyme activity | inhibitor |  | 0.1 µM | remaining activity | 88% |
